Results as given in ChEMBL document CHEMBL2203243, “Synthesis and biological evaluation of novel benzimidazole derivatives and their binding behavior with bovine serum albumin” (Eur J Med Chem, 2012).
Values after ≈ are worked out from the molar mass of the structure shown.

Experiments:
Staphylococcus aureus [1] = experiment: Antimicrobial activity against methicillin-resistant Staphylococcus aureus N315 by microbroth dilution method; type: functional
Bacillus subtilis = experiment: Antimicrobial activity against Bacillus subtilis by microbroth dilution method; type: functional
How it was run: (§1)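 Two-fold serial broth microdilution in 96-well microtest plates, run against four Gram-positive strains, five Gram-negative strains and two fungi.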

Escherichia coli [2] = experiment: Antimicrobial activity against Escherichia coli DH52 by microbroth dilution method; type: functional; how it was run: as §1
Micrococcus luteus = experiment: Antimicrobial activity against Micrococcus luteus ATCC 4698 by microbroth dilution method; type: functional; how it was run: as §1
Pseudomonas aeruginosa [3] = experiment: Antimicrobial activity against Pseudomonas aeruginosa by microbroth dilution method; type: functional; how it was run: as §1
Bacillus = experiment: Antimicrobial activity against Bacillus proteus by microbroth dilution method; type: functional; how it was run: as §1
Staphylococcus aureus [4] = experiment: Antimicrobial activity against Staphylococcus aureus ATCC 25923 by microbroth dilution method; type: functional; how it was run: as §1
[5] = Antimicrobial activity against Eberthella typhosa by microbroth dilution method; type: functional; how it was run: as §1
Shigella dysenteriae = experiment: Antimicrobial activity against Shigella dysenteriae by microbroth dilution method; type: functional
Candida [6] = experiment: Antimicrobial activity against Candida mycoderma by microbroth dilution method; type: functional; how it was run: as §1
Candida albicans = experiment: Antimicrobial activity against Candida albicans by microbroth dilution method; type: functional; how it was run: as §1
[7] = Lipophilicity, log P of the compound by UV-Vis spectrophotometric method based saturation shake flask assay; type: physicochemical; details: octanol/water
How it was run: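 Log P measured by the traditional saturation shake-flask partition, with compound quantified by UV-vis spectrophotometry.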

Escherichia coli [8] = experiment: Potency index, ratio of MIC of chloromycin to MIC of compound against Escherichia coli DH52 by microbroth dilution method; type: functional
Staphylococcus aureus [9] = experiment: Potency index, ratio of MIC of chloromycin to MIC of compound against methicillin-resistant Staphylococcus aureus N315 by microbroth dilution method; type: functional
Pseudomonas aeruginosa [10] = experiment: Potency index, ratio of MIC of chloromycin to MIC of compound against Pseudomonas aeruginosa by microbroth dilution method; type: functional
Candida [11] = experiment: Potency index, ratio of MIC of fluconazole to MIC of compound against Candida mycoderma by microbroth dilution method; type: functional
Albumin = Albumin (Bos taurus, UniProt P02769); experiment: Binding affinity to BSA at pH 7.4 by UV-vis absorption spectroscopic method; type: ADME; details: cattle, isolated protein
Sequence of Albumin (P02769 whole entry): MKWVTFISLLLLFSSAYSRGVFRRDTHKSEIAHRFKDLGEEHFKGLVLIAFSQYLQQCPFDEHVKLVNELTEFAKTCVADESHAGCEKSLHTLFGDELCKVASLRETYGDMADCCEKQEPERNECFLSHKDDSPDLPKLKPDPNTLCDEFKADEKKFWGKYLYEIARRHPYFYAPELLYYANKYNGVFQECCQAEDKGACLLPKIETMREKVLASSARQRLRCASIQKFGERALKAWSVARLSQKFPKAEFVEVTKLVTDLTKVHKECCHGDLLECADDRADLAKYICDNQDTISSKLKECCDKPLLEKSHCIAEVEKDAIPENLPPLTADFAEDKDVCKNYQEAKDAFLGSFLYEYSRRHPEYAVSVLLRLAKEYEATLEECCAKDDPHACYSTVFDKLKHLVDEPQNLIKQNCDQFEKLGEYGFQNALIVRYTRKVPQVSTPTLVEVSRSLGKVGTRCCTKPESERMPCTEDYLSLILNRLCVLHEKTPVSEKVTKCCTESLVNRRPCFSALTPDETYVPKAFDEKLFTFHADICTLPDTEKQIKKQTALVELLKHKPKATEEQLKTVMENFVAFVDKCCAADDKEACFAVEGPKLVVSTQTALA

Row | Structure (SMILES) | MIC (Staphylococcus aureus [1]) [µg/mL] | MIC (Bacillus subtilis) [µg/mL] | MIC (Escherichia coli [2]) [µg/mL] | MIC (Micrococcus luteus) [µg/mL] | MIC (Pseudomonas aeruginosa [3]) [µg/mL] | MIC (Bacillus) [µg/mL] | MIC (Staphylococcus aureus [4]) [µg/mL] | MIC [5] [µg/mL] | MIC (Shigella dysenteriae) [µg/mL] | MIC (Candida [6]) [µg/mL] | MIC (Candida albicans) [µg/mL] | logP [7] | logP ([7]; read-out: logP) | Ratio (Escherichia coli [8]) | Ratio (Staphylococcus aureus [9]) | Ratio (Pseudomonas aeruginosa [10]) | Ratio (Candida [11]) | Activity (Albumin)
1 | Cc1c(C(=O)NNCc2nc3ccccc3n2Cc2ccc(F)cc2)sc(C(=O)NNCc2nc3ccccc3n2Cc2ccc(F)cc2)c1C.Cl | 32 | 16 | 16 | 64 | 64 | 128 | 256 | 256 | 8 | 8 | 64 | – | – | – | – | – | – | –
2 | Cc1c(C(=O)NN)sc(C(=O)NN)c1C | > 512 | > 512 | 512 (≈ 2240 µM) | 512 (≈ 2240 µM) | > 512 | > 512 | > 512 | 512 (≈ 2240 µM) | 512 (≈ 2240 µM) | 512 (≈ 2240 µM) | 512 (≈ 2240 µM) | -1.41 | – | – | – | – | – | –
3 | Cc1c(C(=O)NNCc2nc3ccccc3[nH]2)sc(C(=O)NNCc2nc3ccccc3[nH]2)c1C | > 512 | 128 (≈ 262 µM) | 512 (≈ 1050 µM) | 256 (≈ 524 µM) | > 512 | 256 (≈ 524 µM) | > 512 | 512 (≈ 1050 µM) | 512 (≈ 1050 µM) | 256 (≈ 524 µM) | > 512 | – | 1.25 | – | – | – | – | –
4 | Cc1c(C(=O)NN)sc(C(=O)NNCc2nc3ccccc3[nH]2)c1C | 256 (≈ 714 µM) | 64 (≈ 179 µM) | 512 (≈ 1430 µM) | 128 (≈ 357 µM) | 256 (≈ 714 µM) | 128 (≈ 357 µM) | 256 (≈ 714 µM) | 64 (≈ 179 µM) | 512 (≈ 1430 µM) | 128 (≈ 357 µM) | 256 (≈ 714 µM) | – | 0.84 | – | – | – | – | –
5 | CCCn1c(CNNC(=O)c2sc(C(=O)NNCc3nc4ccccc4n3CCC)c(C)c2C)nc2ccccc21 | 32 (≈ 55.9 µM) | 256 (≈ 447 µM) | 256 (≈ 447 µM) | 256 (≈ 447 µM) | 128 (≈ 223 µM) | 256 (≈ 447 µM) | 512 (≈ 894 µM) | 256 (≈ 447 µM) | 256 (≈ 447 µM) | 256 (≈ 447 µM) | 512 (≈ 894 µM) | – | 3.7 | – | – | – | – | –
6 | CCCCCCn1c(CNNC(=O)c2sc(C(=O)NNCc3nc4ccccc4n3CCCCCC)c(C)c2C)nc2ccccc21 | 4 (≈ 6.09 µM) | 32 (≈ 48.7 µM) | 8 (≈ 12.2 µM) | 64 (≈ 97.4 µM) | 32 (≈ 48.7 µM) | 64 (≈ 97.4 µM) | 32 (≈ 48.7 µM) | 64 (≈ 97.4 µM) | 64 (≈ 97.4 µM) | 32 (≈ 48.7 µM) | 32 (≈ 48.7 µM) | – | 6.62 | – | – | – | – | –
7 | CCCCCCCCn1c(CNNC(=O)c2sc(C(=O)NNCc3nc4ccccc4n3CCCCCCCC)c(C)c2C)nc2ccccc21 | 8 (≈ 11.2 µM) | 32 (≈ 44.9 µM) | 32 (≈ 44.9 µM) | 16 (≈ 22.4 µM) | 16 (≈ 22.4 µM) | > 512 | 32 (≈ 44.9 µM) | 64 (≈ 89.8 µM) | 16 (≈ 22.4 µM) | 4 (≈ 5.61 µM) | 16 (≈ 22.4 µM) | – | 8.19 | – | – | – | – | –
8 | CCCCCCCCCCn1c(CNNC(=O)c2sc(C(=O)NNCc3nc4ccccc4n3CCCCCCCCCC)c(C)c2C)nc2ccccc21 | 2 (≈ 2.6 µM) | 4 (≈ 5.2 µM) | 4 (≈ 5.2 µM) | 16 (≈ 20.8 µM) | 4 (≈ 5.2 µM) | 8 (≈ 10.4 µM) | 2 (≈ 2.6 µM) | 4 (≈ 5.2 µM) | 8 (≈ 10.4 µM) | 2 (≈ 2.6 µM) | 4 (≈ 5.2 µM) | ND(Insoluble) | – | 8 | 8 | 8 | 2 | Active
9 | O=C(N[C@H](CO)[C@H](O)c1ccc([N+](=O)[O-])cc1)C(Cl)Cl [CHLORAMPHENICOL] | 16 (≈ 49.5 µM) | 32 (≈ 99 µM) | 32 (≈ 99 µM) | 8 (≈ 24.8 µM) | 32 (≈ 99 µM) | 32 (≈ 99 µM) | 16 (≈ 49.5 µM) | 32 (≈ 99 µM) | 32 (≈ 99 µM) | – | – | – | – | – | – | – | – | –
10 | OC(Cn1cncn1)(Cn1cncn1)c1ccc(F)cc1F [FLUCONAZOLE] | – | – | – | – | – | – | – | – | – | 4 (≈ 13.1 µM) | 1 (≈ 3.27 µM) | – | – | – | – | – | – | –
11 | CCn1cc(C(=O)O)c(=O)c2cc(F)c(N3CCNCC3)cc21 [NORFLOXACIN] | 8 (≈ 25.1 µM) | 1 (≈ 3.13 µM) | 16 (≈ 50.1 µM) | 2 (≈ 6.26 µM) | 16 (≈ 50.1 µM) | 8 (≈ 25.1 µM) | 0.5 (≈ 1.57 µM) | 4 (≈ 12.5 µM) | 4 (≈ 12.5 µM) | – | – | – | – | – | – | – | – | –
